The results in this text go back to ChEMBL document CHEMBL4725348, “Rational Design and Evaluation of 6-(Pyrimidin-2-ylamino)-3,4-dihydroquinoxalin-2(1H)-ones as Polypharmacological Inhibitors of BET and Kinases” (J Med Chem, 2020).

The target of series [1] is T1, Bromodomain-containing protein 4 (Homo sapiens, UniProt O60885). Nature of the series: Inhibition of His6-tagged BRD4 bromodomain 1 (unknown origin) expressed in Escherichia coli Bl21(DE3) cells incubated for 4 hrs by FP assay. A digest of the protocol:
(§1)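 Fluorescence polarization. Purified bromodomain (His6 tag removed with TEV, size-exclusion purified) equilibrated with fluorescent ligand. Compound or DMSO (2‰ final) then added and left 4 h at room temperature in the dark. Anisotropy read at ex 485/em 530 nm. IC50 values are means of at least two independent experiments; single-point inhibition tested at the listed concentration.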

Series [2] concerns the target T2, Cyclin-dependent kinase 9 (Homo sapiens, UniProt P50750). Nature of the series: Inhibition of human CDK9 by mobility shift assay relative to control. A digest of the protocol: (§2)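 Recombinant CDK9 incubated with compound and CTD3 peptide substrate. Activity read by Caliper mobility-shift; Dinaciclib served as positive control. IC50 values are means of at least two independent experiments.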

For series [3], the target named is Cyclin-dependent kinase 1 (Homo sapiens) (UniProt P06493). Nature of the series: Inhibition of human CDK1 at 1 uM by kinome scan method relative to control. A digest of the protocol: (§3)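 Eurofins DiscoveRx diversity kinase panel run at 1 µM. Inhibition values are means of at least two independent experiments.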
Cyclin-dependent kinase 1 (Homo sapiens), sequence (P06493 whole entry, looked up): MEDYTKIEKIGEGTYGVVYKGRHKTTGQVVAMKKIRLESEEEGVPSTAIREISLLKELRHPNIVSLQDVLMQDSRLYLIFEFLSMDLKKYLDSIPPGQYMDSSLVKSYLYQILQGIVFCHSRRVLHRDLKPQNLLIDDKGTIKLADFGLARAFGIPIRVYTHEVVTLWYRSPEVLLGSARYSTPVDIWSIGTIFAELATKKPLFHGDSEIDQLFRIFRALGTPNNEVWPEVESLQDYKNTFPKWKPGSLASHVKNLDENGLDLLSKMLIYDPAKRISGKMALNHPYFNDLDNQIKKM
The target in series [4] is T3, Cyclin-dependent kinase 2 (Homo sapiens, UniProt P24941). Nature of the series: Inhibition of human CDK2 at 1 uM by kinome scan method relative to control. The gist of the method:
as §3

The target of series [5] is T3, Cyclin-dependent kinase 2. Nature of the series: Inhibition of human CDK2 by kinome scan method.
The species named for series [6] is Homo sapiens. As to the kind of experiment: Selectivity ratio of IC50 for inhibition of human CDK2 to IC50 for inhibition of human CDK9.
Series [7] has as its target T1, Bromodomain-containing protein 4. Nature of the series: Inhibition of His6-tagged BRD4 bromodomain 2 (unknown origin) expressed in Escherichia coli Bl21(DE3) cells at 1 uM incubated for 4 hrs by FP assay relative to control. The gist of the method: as §1
Series [8] concerns the target Bromodomain-containing protein 2 (Homo sapiens) (UniProt P25440). As to the kind of experiment: Inhibition of His6-tagged BRD2 bromodomain 1 (unknown origin) expressed in Escherichia coli Bl21(DE3) cells at 1 uM incubated for 4 hrs by FP assay relative to control. The gist of the method: as §1
Series [9] shares this target. As to the kind of experiment: Inhibition of His6-tagged BRD2 bromodomain 2 (unknown origin) expressed in Escherichia coli Bl21(DE3) cells at 1 uM incubated for 4 hrs by FP assay relative to control. A digest of the protocol: as §1
The target in series [10] is T2, Cyclin-dependent kinase 9. As to the kind of experiment: Inhibition of CDK9 in human HCT-116 cells assessed as reduction in phosphorylation of […] protein expression at 50 to 500 nM after 24 hrs by Western blot analysis. The class given is cell-based. The note with it: dose nM 50-500, time 24.0 hrs. A digest of the protocol: (§4)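 HCT-116 cells plated 24 h, then treated 24 h at 0, 50, 100, 250 or 500 nM. Lysates immunoblotted for p-AR and p-RNA Pol II CTD with GAPDH as loading control; bands quantified and normalized.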

For series [11], the target named is T2, Cyclin-dependent kinase 9. Nature of the series: Inhibition of CDK9 in human HCT-116 cells assessed as reduction in phosphorylation of AR protein expression at 50 to 500 nM after 24 hrs by Western blot analysis. The note with it: dose nM 50-500, time 24.0 hrs. The class given is cell-based. A digest of the protocol: as §4
Background: Immunoblotting shows a protein as a band on a membrane.

Series [12] can be described thus: AUC (0 to infinity) in ICR mouse at 3 mg/kg, ip and measured up to 24 hrs by TQ-S triple quadrupole mass spectrometric method. The class given is ADME, organism-based. On the set-up: route intraperitoneal, dose 3 mg/kg, time <=24. The note with it: in vivo. A digest of the protocol: (§5)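 Male ICR mice (20 - 22 g, n = 3) dosed intraperitoneally, compound at 1 mg/mL in 1%DMSO/0.5%HPMC (5/95, v/v). EDTA plasma collected 0.25–24 h. 10 µL plasma treated with methanol:acetonitrile (1:1) containing internal standard, then centrifuged. LC-MS/MS on C18 UPLC. Parameters derived from composite mean plasma concentration-time data; Cmax is the maximum observed concentration and Tmax the time it is reached.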

The nature of series [13]: AUC (0 to t) in ICR mouse at 3 mg/kg, ip and measured up to 24 hrs by TQ-S triple quadrupole mass spectrometric method. Format: ADME, organism-based. More on the design: route intraperitoneal, dose 3 mg/kg, time <=24. The note with it: in vivo. The gist of the method: as §5
Series [14] can be described thus: Cmax in ICR mouse at 3 mg/kg, ip and measured up to 24 hrs by TQ-S triple quadrupole mass spectrometric method. The class given is ADME, organism-based. More on the design: route intraperitoneal, dose 3 mg/kg, time <=24. The note with it: in vivo. The gist of the method:
as §5

Series [15] is described as follows: Tmax in ICR mouse at 3 mg/kg, ip and measured up to 24 hrs by TQ-S triple quadrupole mass spectrometric method. Format: ADME, organism-based. The note with it: in vivo. The gist of the method:
as §5

Series [16] in a line: Half life in ICR mouse at 3 mg/kg, ip and measured up to 24 hrs by TQ-S triple quadrupole mass spectrometric method. The note with it: in vivo. Format: ADME, organism-based. The gist of the method: as §5
Series [17] in a line: Elimination rate constant in ICR mouse at 3 mg/kg, ip and measured up to 24 hrs by TQ-S triple quadrupole mass spectrometric method. The class given is ADME, organism-based. The note with it: in vivo. The gist of the method: as §5
The target of series [18] is ALK tyrosine kinase receptor (Homo sapiens, UniProt Q9UM73). As to the kind of experiment: Inhibition of ALK (unknown origin).
ALK tyrosine kinase receptor, sequence (Q9UM73 whole entry): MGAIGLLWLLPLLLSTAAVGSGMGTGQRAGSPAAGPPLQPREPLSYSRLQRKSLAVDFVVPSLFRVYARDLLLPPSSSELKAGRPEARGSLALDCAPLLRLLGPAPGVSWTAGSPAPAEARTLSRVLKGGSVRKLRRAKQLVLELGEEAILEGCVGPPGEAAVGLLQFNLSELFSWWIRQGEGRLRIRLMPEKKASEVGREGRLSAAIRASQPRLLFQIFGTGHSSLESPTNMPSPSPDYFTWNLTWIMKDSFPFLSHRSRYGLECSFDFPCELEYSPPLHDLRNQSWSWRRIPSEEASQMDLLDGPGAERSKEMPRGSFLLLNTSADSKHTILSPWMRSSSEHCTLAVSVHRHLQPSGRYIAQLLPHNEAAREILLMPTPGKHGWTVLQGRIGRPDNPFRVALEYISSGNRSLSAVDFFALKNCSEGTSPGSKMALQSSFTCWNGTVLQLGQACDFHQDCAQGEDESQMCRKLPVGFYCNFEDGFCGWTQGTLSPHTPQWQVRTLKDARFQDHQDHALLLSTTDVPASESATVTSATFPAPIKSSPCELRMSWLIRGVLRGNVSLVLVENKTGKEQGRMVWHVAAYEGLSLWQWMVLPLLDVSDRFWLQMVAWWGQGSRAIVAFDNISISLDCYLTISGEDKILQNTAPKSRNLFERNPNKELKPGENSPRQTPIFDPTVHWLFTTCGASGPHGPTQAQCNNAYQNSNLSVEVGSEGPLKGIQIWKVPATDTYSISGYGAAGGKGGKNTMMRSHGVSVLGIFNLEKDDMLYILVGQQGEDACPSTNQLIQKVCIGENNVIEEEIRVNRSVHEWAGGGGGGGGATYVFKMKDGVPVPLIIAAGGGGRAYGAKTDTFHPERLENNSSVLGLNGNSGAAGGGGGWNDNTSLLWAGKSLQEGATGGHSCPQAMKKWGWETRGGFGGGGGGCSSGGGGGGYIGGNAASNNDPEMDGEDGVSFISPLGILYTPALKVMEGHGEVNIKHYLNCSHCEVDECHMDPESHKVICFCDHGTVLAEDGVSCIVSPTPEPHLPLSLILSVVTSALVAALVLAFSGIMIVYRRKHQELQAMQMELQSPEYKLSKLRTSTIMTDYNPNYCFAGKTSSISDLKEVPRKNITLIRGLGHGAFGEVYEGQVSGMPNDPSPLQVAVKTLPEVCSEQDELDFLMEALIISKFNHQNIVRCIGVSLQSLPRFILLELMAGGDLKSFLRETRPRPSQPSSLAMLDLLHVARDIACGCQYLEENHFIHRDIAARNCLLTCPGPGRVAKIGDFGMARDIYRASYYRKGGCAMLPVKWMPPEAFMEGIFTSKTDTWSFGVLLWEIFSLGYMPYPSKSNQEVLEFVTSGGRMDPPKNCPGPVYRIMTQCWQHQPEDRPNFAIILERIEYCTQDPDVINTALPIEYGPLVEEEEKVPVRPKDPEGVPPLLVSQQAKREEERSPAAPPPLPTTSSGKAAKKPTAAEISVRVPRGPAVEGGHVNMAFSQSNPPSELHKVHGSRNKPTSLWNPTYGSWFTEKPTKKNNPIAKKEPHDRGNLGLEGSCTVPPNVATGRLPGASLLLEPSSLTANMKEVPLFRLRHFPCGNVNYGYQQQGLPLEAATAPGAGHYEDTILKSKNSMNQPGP
Series [19] addresses T1, Bromodomain-containing protein 4. Nature of the series: Inhibition of His6-tagged BRD4 bromodomain 1 (unknown origin) expressed in Escherichia coli Bl21(DE3) cells at 1 uM incubated for 4 hrs by FP assay relative to control. A digest of the protocol:
as §1

Series [20] has the same target. As to the kind of experiment: Inhibition of His6-tagged BRD4 bromodomain 1 (unknown origin) expressed in Escherichia coli Bl21(DE3) cells at 10 uM incubated for 4 hrs by FP assay relative to control. A digest of the protocol: as §1
Series [21] has as its target T2, Cyclin-dependent kinase 9. As to the kind of experiment: Inhibition of human CDK9 at 1 uM by mobility shift assay relative to control. The gist of the method: as §2
Series [22] concerns the target T2, Cyclin-dependent kinase 9. As to the kind of experiment: Inhibition of human CDK9 at 100 nM by mobility shift assay relative to control. A digest of the protocol: as §2
Series [23] deals with Cyclin-dependent kinase 6 (Homo sapiens) (UniProt Q00534). Nature of the series: Inhibition of CDK6 (unknown origin) at 1 uM relative to control.
Cyclin-dependent kinase 6 (Homo sapiens), sequence (Q00534 whole entry): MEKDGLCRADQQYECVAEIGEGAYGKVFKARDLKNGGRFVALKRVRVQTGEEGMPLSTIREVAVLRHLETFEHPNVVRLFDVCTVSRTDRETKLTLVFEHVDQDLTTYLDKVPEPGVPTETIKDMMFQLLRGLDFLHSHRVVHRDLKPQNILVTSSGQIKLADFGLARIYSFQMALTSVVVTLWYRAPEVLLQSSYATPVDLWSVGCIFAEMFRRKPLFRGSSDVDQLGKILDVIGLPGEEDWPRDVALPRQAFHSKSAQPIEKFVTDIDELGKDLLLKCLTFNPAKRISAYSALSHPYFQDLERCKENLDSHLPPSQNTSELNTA
Series [24] shares this target. As to the kind of experiment: Inhibition of CDK6 (unknown origin) at 100 nM relative to control.
Series [25] deals with Phosphatidylinositol 4,5-bisphosphate 3-kinase catalytic subunit alpha isoform (Homo sapiens) (UniProt P42336). Nature of the series: Inhibition PI3Kalpha (unknown origin) at 1 uM relative to control.
Phosphatidylinositol 4,5-bisphosphate 3-kinase catalytic subunit alpha isoform (Homo sapiens), sequence (P42336 whole entry, canonical isoform): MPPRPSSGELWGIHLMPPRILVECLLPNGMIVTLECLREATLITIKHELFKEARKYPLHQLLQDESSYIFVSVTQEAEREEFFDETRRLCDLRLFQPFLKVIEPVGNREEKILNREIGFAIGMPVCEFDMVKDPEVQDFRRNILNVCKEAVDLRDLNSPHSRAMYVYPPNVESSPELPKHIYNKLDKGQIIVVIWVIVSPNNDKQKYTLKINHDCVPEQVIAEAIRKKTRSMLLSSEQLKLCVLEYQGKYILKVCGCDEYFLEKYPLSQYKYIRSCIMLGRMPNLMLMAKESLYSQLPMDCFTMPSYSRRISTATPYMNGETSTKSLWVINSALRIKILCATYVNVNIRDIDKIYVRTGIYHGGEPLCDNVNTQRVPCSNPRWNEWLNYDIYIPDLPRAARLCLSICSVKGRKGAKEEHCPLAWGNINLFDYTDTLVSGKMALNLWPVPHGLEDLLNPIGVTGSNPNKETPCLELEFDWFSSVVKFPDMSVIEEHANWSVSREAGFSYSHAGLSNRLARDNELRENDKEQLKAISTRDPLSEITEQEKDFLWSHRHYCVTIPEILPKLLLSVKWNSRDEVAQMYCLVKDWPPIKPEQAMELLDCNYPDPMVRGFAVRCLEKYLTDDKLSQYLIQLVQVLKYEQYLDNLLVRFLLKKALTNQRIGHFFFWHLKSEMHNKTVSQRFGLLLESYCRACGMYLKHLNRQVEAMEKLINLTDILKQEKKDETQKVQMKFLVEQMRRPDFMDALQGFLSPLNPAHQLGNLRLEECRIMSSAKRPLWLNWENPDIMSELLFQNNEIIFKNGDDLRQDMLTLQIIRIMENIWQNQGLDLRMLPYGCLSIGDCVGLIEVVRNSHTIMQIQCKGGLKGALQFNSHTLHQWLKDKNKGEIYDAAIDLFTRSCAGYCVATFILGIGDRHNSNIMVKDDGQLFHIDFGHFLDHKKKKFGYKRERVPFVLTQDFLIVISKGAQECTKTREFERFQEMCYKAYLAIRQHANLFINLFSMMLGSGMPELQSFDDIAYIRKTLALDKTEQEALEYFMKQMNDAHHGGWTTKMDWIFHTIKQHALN
The target is the same in series [26]. As to the kind of experiment: Inhibition PI3Kalpha (unknown origin) at 100 nM relative to control.
Series [27] has as its target T4, Aurora kinase A (Homo sapiens) (UniProt O14965).
T4 sequence (whole entry): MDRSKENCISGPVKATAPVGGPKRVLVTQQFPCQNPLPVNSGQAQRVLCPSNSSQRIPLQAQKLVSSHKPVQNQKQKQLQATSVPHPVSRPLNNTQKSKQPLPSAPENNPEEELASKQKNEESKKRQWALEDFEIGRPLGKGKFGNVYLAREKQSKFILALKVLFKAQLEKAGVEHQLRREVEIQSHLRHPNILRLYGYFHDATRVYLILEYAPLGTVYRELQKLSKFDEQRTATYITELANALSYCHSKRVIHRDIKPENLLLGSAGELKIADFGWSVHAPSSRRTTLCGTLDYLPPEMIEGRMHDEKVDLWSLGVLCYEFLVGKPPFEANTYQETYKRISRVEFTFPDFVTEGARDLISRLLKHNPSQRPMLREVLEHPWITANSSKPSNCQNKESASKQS
As to the kind of experiment: Inhibition AuroraA (unknown origin) at 1 uM relative to control.

Series [28] addresses T4, Aurora kinase A (Homo sapiens). As to the kind of experiment: Inhibition AuroraA (unknown origin) at 100 nM relative to control.

Some results are limits rather than exact numbers.

T2 sequence (P50750 whole entry): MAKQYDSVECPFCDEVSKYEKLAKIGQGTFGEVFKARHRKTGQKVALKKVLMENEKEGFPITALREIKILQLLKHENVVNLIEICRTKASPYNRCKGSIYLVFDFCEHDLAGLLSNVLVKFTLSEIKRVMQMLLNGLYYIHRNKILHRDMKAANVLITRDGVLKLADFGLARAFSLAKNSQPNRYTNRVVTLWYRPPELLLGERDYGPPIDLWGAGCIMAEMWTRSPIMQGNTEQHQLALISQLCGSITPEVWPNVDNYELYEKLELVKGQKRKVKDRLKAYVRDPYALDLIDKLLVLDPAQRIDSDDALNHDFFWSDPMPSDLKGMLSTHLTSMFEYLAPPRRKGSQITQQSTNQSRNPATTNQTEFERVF
Bromodomain-containing protein 2 (Homo sapiens), sequence (P25440 whole entry, looked up): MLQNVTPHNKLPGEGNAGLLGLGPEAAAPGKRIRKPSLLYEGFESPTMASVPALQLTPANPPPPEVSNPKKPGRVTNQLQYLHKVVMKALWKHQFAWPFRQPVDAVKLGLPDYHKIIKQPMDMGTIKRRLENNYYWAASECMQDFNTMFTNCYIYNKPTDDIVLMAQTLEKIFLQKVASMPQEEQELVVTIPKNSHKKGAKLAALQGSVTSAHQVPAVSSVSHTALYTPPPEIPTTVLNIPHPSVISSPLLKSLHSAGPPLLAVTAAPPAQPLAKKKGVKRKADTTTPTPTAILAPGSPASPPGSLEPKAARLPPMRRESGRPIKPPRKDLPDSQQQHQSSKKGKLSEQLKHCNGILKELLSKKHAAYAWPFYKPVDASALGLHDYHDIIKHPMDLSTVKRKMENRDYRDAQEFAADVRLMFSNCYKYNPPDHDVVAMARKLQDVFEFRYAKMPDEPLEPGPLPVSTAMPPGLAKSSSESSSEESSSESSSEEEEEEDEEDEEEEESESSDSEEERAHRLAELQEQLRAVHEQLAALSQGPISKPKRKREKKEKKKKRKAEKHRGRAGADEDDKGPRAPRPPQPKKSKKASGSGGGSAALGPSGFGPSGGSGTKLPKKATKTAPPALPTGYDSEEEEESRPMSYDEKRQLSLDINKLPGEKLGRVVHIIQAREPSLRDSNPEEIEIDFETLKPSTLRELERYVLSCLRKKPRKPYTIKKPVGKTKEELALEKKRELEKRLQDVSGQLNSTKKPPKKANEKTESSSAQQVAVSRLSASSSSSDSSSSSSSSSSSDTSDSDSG

What is called IC50 is the point on the concentration scale where inhibition reaches its midpoint. Usually inhibition stands for the change of the read-out against control, counted positive when it falls. Usually AUC(0-inf) stands for total exposure, with the tail of the curve extrapolated. Higher therefore signals more exposure. As a reminder, the AUC(0-t) is the area under the concentration-time curve up to a stated or last time point. A low value points to less exposure. As a reminder, the Cmax is the peak of the concentration-time curve. The term Tmax denotes the time at which the peak concentration occurs. What is called half-life is how long it takes for the measured level to halve. A high value points to slow decline. `CC(C)N1c2cc(Nc3nccc(-c4cncc5ccccc45)n3)ccc2N(C)C(=O)[C@H]1C`: the values for the IC50 in series [1], in series [2] and in series [5] were 12.7 nM, 22.4 nM and 169 nM, respectively. Also, the inhibition in series [3] was 90%; in series [4], 90%; in [7], less than 12%; in series [8], less than 12%; in series [9] it was less than 12%; in series [10] it was “Dose-dependent effect”. For the same compound, in series [11], the inhibition entry is “Dose-dependent effect”. For the same compound, the Ratio IC50 in [6] was determined as 8. The total exposure AUC(0-inf) in series [12] came to 759 ng·h/mL. This compound also yielded an area under the curve AUC(0-t) at 24 h in series [13] of 757 ng·h/mL. Moreover, in [14], the peak level (Cmax) was 1370 ng/mL. In addition, the Tmax in series [15] came to 11.6 min. Further, the half-life in [16] is 28.8 min. The compound also showed a k el at 24 h in series [17] of 0.000403 s⁻¹.

As for `CCOc1cc(C2CCN(C)CC2)ccc1Nc1ncc2c(n1)N(Cc1cc(C)cs1)[C@H](CC)C(=O)N2C`, in series [18], the IC50 came out at 17 nM.

With `Cc1noc(C)c1-c1cccc(Nc2nccc(-c3ccncc3)n2)c1`, the inhibition in series [19] was 37.7%.

`Cc1noc(C)c1-c1cccc(Nc2nccc(-c3ccccc3)n2)c1`: the inhibition in series [19] amounted to 2.2%.

With `CC(C)N1c2cc(Nc3nccc(-c4cccc(NC5CCCC5)c4)n3)ccc2N(C)C(=O)[C@H]1C`, the concentration for half-maximal inhibition (IC50) in [2] is 122 nM. Besides, the inhibition in series [20] is 11%.

`COc1ccccc1-c1ccnc(Nc2ccc3c(c2)N(C(C)C)[C@H](C)C(=O)N3C)n1`: in series [1], the IC50 is 477 nM. Moreover, the inhibition in [21] was 104%; in series [22], 67.9%; in series [23] it was 8.1%; in [24] it was 2.3%; in [25], 0.1%; in [26], -2.1%. Also, the values for the inhibition in series [27] and in series [28] were 86.8% and 37.4%, respectively.

On to `CC(C)N1c2cc(Nc3nccc(-c4cccc(NC5CCCCC5)c4)n3)ccc2N(C)C(=O)[C@H]1C`, for which, in [2], the IC50 turned out to be 169 nM. For the same compound, the inhibition in series [20] was determined as 13%.

On to `COc1cc(F)ccc1-c1ncnc(Nc2cccc(C[S@](C)(=N)=O)c2)n1`, for which the inhibition result in [10] and in series [11] was “Dose-dependent effect” each time.

The compound `CC(C)N1c2cc(Nc3cccc(-c4cccc(C#N)c4)c3)ccc2N(C)C(=O)[C@H]1C` displayed an IC50 in [1] of 666 nM. Further, the inhibition in series [21] is -4.1%; in series [22] it was 2%; in [23], -3.3%; in [24] it was 2.3%; in series [25], 5.2%; in series [26] it was -0.1%. The inhibition in series [27] was -1.8%; in [28], -3%.
